# Data from ChEMBL document CHEMBL1122607, “Heterocyclic analogues of chlorcyclizine with potent hypolipidemic activity” (J Med Chem, 1984).
# “And” between values parts separate entries of the source, which are not always exact repeats. Identical values can stand only once.
# Experiments:
# [1] = test system: Rattus norvegicus; test: Hypolipidemic activity was measured as reduction in rat serum cholesterol after oral administration in male Wistar rats at 30 mg / (kg day); type: functional
# How it was run: (§1)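 Cholesterol-fed rats given the test compound orally by gavage on the last 3 days, with controls receiving vehicle (0.5% tragacanth mucilage). After overnight starvation, rats were killed under CO2 3 h after the last dose and bled by cardiac puncture. Serum cholesterol and triglyceride were measured by autoanalyzer and expressed as percentage reduction from control levels, with Student's t test.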
# [2] = test system: Rattus norvegicus; test: Hypolipidemic activity was measured as reduction in rat serum triglyceride after oral administration in male Wistar rats at 30 mg / (kg day); type: functional; how it was run: as §1
# [3] = The therapeutic safety margin (TSM) is the ratio of the minimum lethal dose (mg/kg)to the MED; type: ADME, organism-based; conditions: in vivo
# How it was run: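 Young male Wistar rats, eight per group, on cholesterol/cholic acid-supplemented or normal diet; graded oral gavage doses daily for 14 days; vehicle controls (0.5% tragacanth mucilage). Mortalities recorded to give the minimum lethal daily dose. After overnight fasting, serum cholesterol assayed by autoanalyzer. MED is the dose giving a significant (t test) 30% cholesterol fall, from the log dose/response curve. TSM = minimum lethal dose/MED.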
# [4] = test system: Rattus norvegicus; test: Hypolipidemic activity was measured as reduction in rat serum triglyceride after oral administration in male Wistar rats at 10 mg / (kg day); type: functional; how it was run: as §1
# [5] = test system: Rattus norvegicus; test: Hypolipidemic activity was measured as reduction in rat serum cholesterol after oral administration in male Wistar rats at 10 mg / (kg day); type: functional; how it was run: as §1
# [6] = test system: Rattus norvegicus; test: Hypolipidemic activity was measured as reduction in rat serum triglyceride after oral administration in male Wistar rats at 3 mg / (kg day); type: functional; how it was run: as §1
# [7] = test system: Rattus norvegicus; test: Hypolipidemic activity was measured as reduction in rat serum triglyceride after oral administration in male Wistar rats at 100 mg / (kg day); type: functional; how it was run: as §1
# [8] = test system: Rattus norvegicus; test: Hypolipidemic activity was measured as reduction in rat serum cholesterol after oral administration in male Wistar rats at 1 mg / (kg day); type: functional; how it was run: as §1
# [9] = test system: Rattus norvegicus; test: Hypolipidemic activity was measured as reduction in rat serum cholesterol after oral administration in male Wistar rats at 3 mg / (kg day); type: functional; how it was run: as §1
# [10] = test system: Rattus norvegicus; test: Hypolipidemic activity was measured as reduction in rat serum cholesterol after oral administration in male Wistar rats at 100 mg/(kg day); type: functional; how it was run: as §1
# [11] = test system: Rattus norvegicus; test: Hypolipidemic activity was measured as reduction in rat serum triglyceride after oral administration in male Wistar rats at 1 mg / (kg day); type: functional; how it was run: as §1
# [12] = test system: Rattus norvegicus; test: Minimum effective dose (MED) is the dose (mg/kg)that cause significant reduction in serum cholesterol of 30% compared to concurrent controls.; type: functional; set-up: unit: mg/kg
# How it was run: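 MED was calculated from the log dose/response curve as the dose giving a statistically significant 30% fall in serum cholesterol versus concurrent controls. Measured in the 3-day oral cholesterol-fed rat screen, or in a 2-week test: groups of eight young male Wistar rats on cholesterol/cholic acid-supplemented or normal diet, dosed orally by gavage daily for 14 days, vehicle 0.5% tragacanth mucilage.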
# [13] = test system: Rattus norvegicus; test: Hypolipidemic activity was measured as reduction in rat serum cholesterol after oral administration in male Wistar rats at 20 mg / (kg day); type: functional; how it was run: as §1
# [14] = test system: Rattus norvegicus; test: Hypolipidemic activity was measured as reduction in rat serum triglyceride after oral administration in male Wistar rats at 20 mg / (kg day); type: functional; how it was run: as §1
# [15] = test system: Rattus norvegicus; test: Hypolipidemic activity was measured as reduction in rat serum triglyceride after oral administration in male Wistar rats at 50 mg / (kg day); type: functional; how it was run: as §1
# [16] = test system: Rattus norvegicus; test: Hypolipidemic activity was measured as reduction in rat serum cholesterol after oral administration in male Wistar rats at 50 mg / (kg day); type: functional; how it was run: as §1
# [17] = test system: Rattus norvegicus; test: Hypolipidemic activity was measured as reduction in rat serum cholesterol after oral administration in male Wistar rats at 200 mg/(kg day); type: functional; how it was run: as §1
# [18] = test system: Rattus norvegicus; test: Hypolipidemic activity was measured as reduction in rat serum cholesterol after oral administration in male Wistar rats at 100 mg / (kg day); type: functional; how it was run: as §1
# [19] = test system: Rattus norvegicus; test: Hypolipidemic activity was measured as reduction in rat serum triglyceride after oral administration in male Wistar rats at 200 mg / (kg day); type: functional; how it was run: as §1
# [20] = test system: Rattus norvegicus; test: Hypolipidemic activity was measured as reduction in rat serum cholesterol after oral administration in male Wistar rats at 200 mg / (kg day); type: functional; how it was run: as §1
structure (smiles),measurement,setting,value
Cc1noc(C)c1C(=C1CCN(C)CC1)c1ccc(C(C)C)cc1,Reduction,[1],89%
same,Reduction,[2],93%
same,therapeutic safety margin (minimum lethal dose / MED),[3],50
same,Reduction,[4],78%
same,Reduction,[5],83%
same,Reduction,[6],43%
same,Reduction,[7],90%
same,Reduction,[8],31%
same,Reduction,[9],58%
same,Reduction,[10],82%
same,Reduction,[11],13%
same,MED,[12],1
COc1ccccc1C(c1ccns1)N1CCN(C)CC1 (stereo not given),Reduction,[13],3%
same,Reduction,[14],22%
same,Reduction,[15],32%
same,Reduction,[7],13%
same,Reduction,[16],31%
same,Reduction,[10],38%
same,MED,[12],80
Cc1cc(C(c2ccccc2)N2CCN(C)CC2)sn1 (stereo not given),Reduction,[17],36%
same,Reduction,[18],21%
Cc1cc(C(=C2CCN(C)CC2)c2ccc(C(C)C)cc2)sn1,Reduction,[1],87%
same,Reduction,[2],76%
same,therapeutic safety margin (minimum lethal dose / MED),[3],5
same,Reduction,[4],34%
same,Reduction,[5],62%
same,Reduction,[6],37%
same,Reduction,[7],96%
same,Reduction,[8],19%
same,Reduction,[9],26%
same,Reduction,[10],83%
same,Reduction,[11],3%
same,MED,[12],6
CN1CCN(C(c2ccccc2)c2ccns2)CC1 (stereo not given),Reduction,[15],13%
same,Reduction,[16],34%
same,Reduction,[19],46%
same,Reduction,[20],68%
CN1CCN(C(c2ccc(Cl)cc2)c2ccns2)CC1 (stereo not given),Reduction,[15],38%
same,Reduction,[7],41%
same,Reduction,[16],17%
same,Reduction,[19],37%
same,Reduction,[10],38%
same,MED,[12],84
same,Reduction,[20],63%
CC(C)c1ccccc1C(c1ccns1)N1CCN(C)CC1 (stereo not given),Reduction,[1],43%
same,Reduction,[2],36%
same,Reduction,[4],31%
same,Reduction,[5],32%
same,Reduction,[6],14%
same,Reduction,[7],71%
same,Reduction,[9],15%
same,Reduction,[10],77%
same,MED,[12],10
Cc1cnsc1C(c1ccc(C(C)C)cc1)N1CCN(C)CC1 (stereo not given),Reduction,[1],69%
same,Reduction,[2],64%
same,therapeutic safety margin (minimum lethal dose / MED),[3],30
same,Reduction,[4],42%
same,Reduction,[5],48%
same,Reduction,[6],5%
same,Reduction,[7],89%
same,Reduction,[9],31%
same,Reduction,[10],68%
same,MED,[12],3
Cc1noc(C)c1C(c1ccc(C(C)C)cc1)N1CCN(C)CC1 (stereo not given),Reduction,[1],80%
same,Reduction,[2],69%
same,therapeutic safety margin (minimum lethal dose / MED),[3],100
same,Reduction,[4],35%
same,Reduction,[5],67%
same,Reduction,[7],66%
same,Reduction,[8],8%
same,Reduction,[9],41% and 30%
same,Reduction,[10],87%
same,Reduction,[11],31%
same,MED,[12],2
Cc1cnsc1C(c1ccc(C(C)C)cc1)N1CCNCC1 (stereo not given),Reduction,[1],87%
same,Reduction,[2],76%
same,therapeutic safety margin (minimum lethal dose / MED),[3],10
same,Reduction,[4],48%
same,Reduction,[5],70%
same,Reduction,[6],2%
same,Reduction,[7],81%
same,Reduction,[8],16%
same,Reduction,[9],44%
same,Reduction,[10],86%
same,Reduction,[11],15%
same,MED,[12],2
COc1ccccc1C(c1cc(C)ns1)N1CCN(C)CC1 (stereo not given),Reduction,[15],17%
same,Reduction,[16],26%
same,Reduction,[19],78%
same,Reduction,[20],75%
CC(C)c1ccc(C(c2ccns2)N2CCNCC2)cc1 (stereo not given),Reduction,[1],74%
same,Reduction,[2],87%
same,therapeutic safety margin (minimum lethal dose / MED),[3],4
same,Reduction,[4],65%
same,Reduction,[5],62%
same,Reduction,[6],18%
same,Reduction,[7],90%
same,Reduction,[8],37%
same,Reduction,[9],57%
same,Reduction,[10],84%
same,Reduction,[11],24%
same,MED,[12],1
Cc1cc(C(c2ccccc2C)N2CCN(C)CC2)sn1 (stereo not given),Reduction,[13],27%
same,therapeutic safety margin (minimum lethal dose / MED),[3],10
same,Reduction,[14],14%
same,Reduction,[15],26%
same,Reduction,[16],56%
same,Reduction,[19],84%
same,MED,[12],22
same,Reduction,[20],65%
